Sampled rows, rich in hits. Any-hit rate of the full collection: about 2.2%.
GalR3 antag: GalR3 antagonists in HEK293 cells, primary screen, cell-based, fluorescence readout; actives 0.44% (n = 360,000); HEK293 GalR3-CNG cAMP membrane potential fluorescence; galR3 body fused to GalR1 C-terminus; Galanin receptor type 3 (Homo sapiens), O60755; inhibition, % at 3 µM;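 active means inhibition above the screen-wide average plus 3 SD, cut at about 13% in these data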;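 further: forskolin and galanin both at EC90 stimulate the cells; cAMP rise reported by CNG channel membrane potential dye signal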
Target sequence (O60755 1-299 limits assumed): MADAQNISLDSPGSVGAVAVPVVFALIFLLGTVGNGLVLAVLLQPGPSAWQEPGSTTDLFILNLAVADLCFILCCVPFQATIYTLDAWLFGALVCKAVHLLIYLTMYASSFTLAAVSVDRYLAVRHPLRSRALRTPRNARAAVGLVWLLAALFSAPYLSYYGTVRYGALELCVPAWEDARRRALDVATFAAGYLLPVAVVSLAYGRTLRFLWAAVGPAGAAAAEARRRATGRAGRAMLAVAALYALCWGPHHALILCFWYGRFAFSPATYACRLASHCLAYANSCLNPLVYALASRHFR
FXN GAA850 act: FXN promoter activators, primary screen, cell-based, luciferase luminescence, HEK293 lucGAA850. activation, % at 6 µM. HEK293 lucGAA850 FXN promoter luciferase reporter, 24 h; percent of 10 µM SAHA response. actives 0.56% (n = 360,000);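 active means activation above the average of all compounds screened plus 3 SD, cutoff fixed separately per campaign, cut at about 7.5% in these data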
NR2E3 ag-1: NR2E3 agonists in two-hybrid cells, primary screen, cell-based, luminescence, CHO-S, Gal4-NCOR/VP16-NR2E3 | inhibition of corepressor binding, % at 3.98 µM | AID 602229, 2012 | actives 0.35% (n = 360,000) | luciferase;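 active means inhibition above the mean of all tested compounds plus 3 SD, cut at about 70% in these data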;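 further: higher means lower luciferase signal from less NR2E3 corepressor binding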
V-ATPase pH: regulators of yeast V-ATPase proton pumping, primary screen, pHLuorin cytosolic pH fluorescence; S. cerevisiae; response, % at 10 µM; actives 0.37% (n = 350,000); in the data active means response mostly above about 7.3%, no sharp cut-off; inactive means mostly below about 5.4%; further: actives read high
Env fusion inh: inhibitors of HIV-1 Env-driven cell-cell fusion, primary screen, HeLa-JRFL effector, CEM21 target cells, luciferase | actives 1.1% (n = 360,000) | inhibition, % at 12.3 µM;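 active means mean replicate inhibition score of at least 50 and every replicate individually at or above 50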
NR2E3 ag-2: inhibitors of NR2E3-RetCOR corepressor binding, primary screen, NR2E3 agonist project, biochemical, TR-FRET, GST-NR2E3, biotin-RetCOR. Photoreceptor-specific nuclear receptor (Homo sapiens), Q9Y5X4. 1536-well. inhibition of corepressor binding, % at 4.78 µM. actives 0.12% (n = 320,000);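 active means percent inhibition above the cutoff of mean plus 3 SD of all tested compounds, set per screening campaign, cut at about 20% in these data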
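Format: 1536-well format; test system: GST-NR2E3 and biotin-RetCOR proteins; read-out basis: percent inhibition of TR-FRET ratio; timing: 5 h incubation at 4 °C; detection: time-resolved FRET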
GalR3 conf: GalR3 antagonist hit confirmation, cell-based, fluorescence, triplicate; shares compounds with GalR3 antag; HEK293 GalR3 CNG cAMP biosensor, membrane potential fluorescence; galR3 fused to GalR1 carboxy tail; challenged with forskolin and galanin at EC90; inhibition, % at 3 µM; actives 59% (n = 1,600); AID 652245, 2013;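 active means inhibition above the primary screen's cutoff, the mean inhibition of all screened compounds plus 3 SD, cut at about 13% in these data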
HEK-CNG parental: nonspecific cAMP agonists in parental HEK-CNG cells, counter-screen for GalR3 antagonist project, cell-based, fluorescence, high throughput; activation, % at 3 µM; HEK293-CNG parental cells, cAMP membrane potential fluorescence; normalised: DMSO wells 0%, forskolin wells 100%; AID 652268, 2013; actives 10% (n = 1,600); shares compounds with GalR3 antag; in the data active means activation above about 1.3%
Each line names hits and unclear results; the compound was inactive in the other large screens (follow-up assays come after a bar, where shown).

C[C@@H]1CN([C@@H](C)CO)C(=O)c2cccc(NS(=O)(=O)c3ccccc3)c2O[C@@H]1CN(C)C(=O)Nc1ccc(C(F)(F)F)cc1	none (no result: GalR3 antag, FXN GAA850 act, NR2E3 ag-1, V-ATPase pH, NR2E3 ag-2)
CCC(=O)Nc1ccc(F)c(Cl)c1	none (no result: GalR3 antag, Env fusion inh) | GalR3 conf inactive | HEK-CNG parental inactive
CC(=O)Nc1ccc(-c2csc(NC(=O)C3CC(=O)N(c4ccc5c(c4)OCCO5)C3)n2)cc1 (stereo not given)	GalR3 antag 14.5 | GalR3 conf inactive | HEK-CNG parental inactive
O=[N+]([O-])c1ccccc1-c1cc(-c2cc(Cl)ccc2O)n[nH]1	GalR3 antag 18.6 | GalR3 conf inactive | HEK-CNG parental inactive
CC(/C=N\NC(=O)Cn1c(C)nc2ccccc21)=C\c1ccccc1	GalR3 antag 70, Env fusion inh 86 | GalR3 conf inactive | HEK-CNG parental inactive
COc1ccc(-c2csc(NC(=O)C3CC(=O)N(c4ccc5c(c4)OCCO5)C3)n2)cc1 (stereo not given)	none
COc1ccccc1NC(=O)N[C@@H]1CC[C@H](CCn2cc(-c3cccnc3)nn2)O[C@H]1CO	none (no result: GalR3 antag, FXN GAA850 act, NR2E3 ag-1, V-ATPase pH, NR2E3 ag-2)
N#CCC(=O)Nc1ccc(C(=O)OCC(=O)c2ccc3c(c2)NC(=O)CO3)cc1	GalR3 antag 13.0 (no result: Env fusion inh) | GalR3 conf inactive | HEK-CNG parental inactive
CCOC(=O)c1cc(-c2ccc(C#N)cc2)nc2c1c(C)nn2CCC#N	GalR3 antag 21.7 (no result: Env fusion inh) | GalR3 conf inactive | HEK-CNG parental 1.7
COc1ccc(-c2nnn(CC(=O)N(CC(=O)NC3CCCC3)Cc3ccco3)n2)cc1OC	GalR3 antag 20.6 | GalR3 conf 14.0 | HEK-CNG parental inactive
C[C@@H]1CCCCO[C@@H](CN(C)C(=O)Nc2ccc3c(c2)OCO3)[C@H](C)CN([C@@H](C)CO)C(=O)c2cc(NC(=O)c3ccncc3)ccc2O1	none (no result: GalR3 antag, FXN GAA850 act, NR2E3 ag-1, V-ATPase pH, NR2E3 ag-2)
CCCNC(=O)N[C@H]1C=C[C@@H](CC(=O)NCCc2ccccc2)O[C@H]1CO	none (no result: GalR3 antag, FXN GAA850 act, NR2E3 ag-1, V-ATPase pH, NR2E3 ag-2)
CCCCn1c(=O)[nH]c(=O)c2c1nc(CN1C(=O)c3ccccc3S1(=O)=O)n2CCC	none (no result: Env fusion inh)
Cc1ccc(S(C)(=O)=NC(=O)NC(=O)c2c(F)cccc2Cl)cc1 (stereo not given)	GalR3 antag 14 | GalR3 conf inactive | HEK-CNG parental inactive
COc1ccc(C)cc1Nc1nnc(C)c(=O)[nH]1	none
Nc1c(C(=O)N2CCCCC2)sc2nc3c(cc12)CCCC3	none
CCCCn1c(=O)[nH]c(=O)c2c1nc(Cn1ncc(Cl)c(Cl)c1=O)n2CCC	GalR3 antag 23.3 | GalR3 conf 19.8 | HEK-CNG parental inactive
COc1cccc(CN(C)C(=O)c2ccc(OCC(=O)Nc3cccc(C(F)(F)F)c3)c(OC)c2)c1	GalR3 antag 89.8 | GalR3 conf 93.8 | HEK-CNG parental inactive
COc1cc(Cn2c(-c3ccc(O)c(OC)c3)nc3ccccc32)ccc1O	GalR3 antag 23.2 | GalR3 conf 17.4 | HEK-CNG parental inactive

High-throughput results as filed in PubChem.
